From ChEMBL document CHEMBL1287747, “Highly active antimycobacterial derivatives of benzoxazine” (2010) come the findings set out here.

Holding throughout (type): functional
The test system of test [1] is Mycobacterium tuberculosis. Description: Antimycobacterial activity against Mycobacterium tuberculosis CNCTC My 331/88 after 14 days by microdilution method. The settings on record: CNCTC My 331/88, 336 h. The procedure, abridged:
(§1)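 Strains from the Czech National Collection of Type Cultures, tested by dilution micromethod in Šula semisynthetic medium. Incubated at 37 °C and read at 14 and 21 days. MIC is the lowest concentration inhibiting growth.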
On the technique in general: Broth dilution looks for growth in wells or tubes with falling amounts of substance.

For test [2], the system named is Mycobacterium tuberculosis. Description: Antimycobacterial activity against Mycobacterium tuberculosis CNCTC My 331/88 after 21 days by microdilution method. The settings on record: CNCTC My 331/88, 504 h. The method, boiled down:
as §1

Test [3] deals with Mycobacterium avium. Description: Antimycobacterial activity against Mycobacterium avium CNCTC My 330/88 after 14 days by microdilution method. The settings on record: CNCTC My 330/88, 336 h. The procedure, abridged:
as §1

The test system of test [4] is Mycobacterium avium. Description: Antimycobacterial activity against Mycobacterium avium CNCTC My 330/88 after 21 days by microdilution method. The settings on record: CNCTC My 330/88, 504 h. The method, boiled down: as §1
The subject of test [5] is Mycobacterium kansasii. Description: Antimycobacterial activity against Mycobacterium kansasii CNCTC My 235/80 after 14 days by microdilution method. The settings on record: CNCTC My 235/80, 336 h. The procedure, abridged:
as §1

Test [6] deals with Mycobacterium kansasii. Description: Antimycobacterial activity against Mycobacterium kansasii CNCTC My 235/80 after 21 days by microdilution method. The settings on record: CNCTC My 235/80, 504 h. The method, boiled down: as §1
In test [7] the test system is Mycobacterium kansasii. Description: Antimycobacterial activity against Mycobacterium kansasii 6509/96 after 14 days by microdilution method. The settings on record: 6509/96, 336 h. The method, boiled down:
(§2)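 Clinical isolate that, unlike the standard strain, is not isoniazid-resistant. Tested by dilution micromethod in Šula semisynthetic medium, with compounds added in DMSO at final 1000 down to 0.25 µmol/L in twofold steps. Löwenstein-Jensen plate used as inoculum sterility and growth control. Incubated at 37 °C and read at 14 and 21 days. MIC is the lowest concentration inhibiting growth.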

The subject of test [8] is Mycobacterium kansasii. Description: Antimycobacterial activity against Mycobacterium kansasii 6509/96 after 21 days by microdilution method. The settings on record: 6509/96, 504 h. The method, boiled down:
as §2

Values after ≈ are worked out from the molar mass of the structure shown.

On to `CC(C)c1ccc(-n2c(=O)oc3ccc(Br)cc3c2=S)cc1`, for which the MIC (in general, the lowest concentration that inhibits growth of the organism) was found to be 0.25 µM (≈ 0.0941 µg/mL) in test [1]; 0.5 µM (≈ 0.188 µg/mL) in test [2]; 4 µM (≈ 1.51 µg/mL) in test [3]; 8 µM (≈ 3.01 µg/mL) in test [4]; 32 µM (≈ 12 µg/mL) in test [5]; 62.5 µM (≈ 23.5 µg/mL) in test [6]. In addition, the MIC in test [7] was determined as 4 µM (≈ 1.51 µg/mL); in test [8], 8 µM (≈ 3.01 µg/mL).
Turning to `CC(C)(C)c1ccc(-n2c(=S)oc3ccc(F)cc3c2=S)cc1`, the MIC in test [1] was 0.5 µM (≈ 0.173 µg/mL); in test [2] it was 0.5 µM (≈ 0.173 µg/mL); in test [3], 0.5 µM (≈ 0.173 µg/mL); in test [4], 1 µM (≈ 0.345 µg/mL); in test [5], 8 µM (≈ 2.76 µg/mL); in test [6], 8 µM (≈ 2.76 µg/mL). Besides, the minimum inhibitory concentration (MIC) in test [7] is 4 µM (≈ 1.38 µg/mL); in test [8], 8 µM (≈ 2.76 µg/mL).
Turning to `CCc1ccc(-n2c(=O)oc3ccc(Br)cc3c2=S)cc1`, the MIC came to 0.5 µM (≈ 0.181 µg/mL) in test [1]; 0.5 µM (≈ 0.181 µg/mL) in test [2]; 32 µM (≈ 11.6 µg/mL) in test [3]; 32 µM (≈ 11.6 µg/mL) in test [4]; 8 µM (≈ 2.9 µg/mL) in test [5]; 16 µM (≈ 5.8 µg/mL) in test [6]. For the same compound, the values for the MIC in test [7] and in test [8] were 4 µM (≈ 1.45 µg/mL) and 8 µM (≈ 2.9 µg/mL), respectively.
For the compound `Cc1ccc2c(=S)n(-c3ccc(C(C)(C)C)cc3)c(=O)oc2c1`, the MIC in test [1] was 0.25 µM (≈ 0.0814 µg/mL); in test [2], 0.5 µM (≈ 0.163 µg/mL); in test [3] it was 0.25 µM (≈ 0.0814 µg/mL); in test [4] it was 0.5 µM (≈ 0.163 µg/mL); in test [5], 2 µM (≈ 0.651 µg/mL); in test [6], 2 µM (≈ 0.651 µg/mL). The MIC in test [7] and in test [8] was 1 µM (≈ 0.325 µg/mL) each time.
On to `CC(C)c1ccc(-n2c(=O)oc3ccc(F)cc3c2=S)cc1`, for which the MIC in test [1] is 0.25 µM (≈ 0.0788 µg/mL); in test [2], 0.5 µM (≈ 0.158 µg/mL); in test [3] it was 0.5 µM (≈ 0.158 µg/mL); in test [4], 1 µM (≈ 0.315 µg/mL); in test [5] it was 2 µM (≈ 0.631 µg/mL); in test [6] it was 4 µM (≈ 1.26 µg/mL). The MIC in test [7] and in test [8] was 4 µM (≈ 1.26 µg/mL) each time.
Regarding `CC(C)c1ccc(-n2c(=O)oc3ccc(Cl)cc3c2=S)cc1`, the MIC in test [1] is 0.5 µM (≈ 0.166 µg/mL); in test [2], 1 µM (≈ 0.332 µg/mL); in test [3], 32 µM (≈ 10.6 µg/mL); in test [4], 125 µM (≈ 41.5 µg/mL); in test [5], 8 µM (≈ 2.65 µg/mL); in test [6], 16 µM (≈ 5.31 µg/mL). Besides, the MIC is 1 µM (≈ 0.332 µg/mL) in test [7] and 2 µM (≈ 0.664 µg/mL) in test [8].
Turning to `CC(C)c1ccc(-n2c(=S)oc3cc(Cl)ccc3c2=S)cc1`, the MIC in test [1] was 0.5 µM (≈ 0.174 µg/mL); in test [2], 1 µM (≈ 0.348 µg/mL); in test [3], 8 µM (≈ 2.78 µg/mL); in test [4], 8 µM (≈ 2.78 µg/mL); in test [5], 4 µM (≈ 1.39 µg/mL); in test [6] it was 8 µM (≈ 2.78 µg/mL). In addition, the MIC in test [7] and in test [8] was 4 µM (≈ 1.39 µg/mL) in each case.
Consider `CCC(C)c1ccc(-n2c(=O)oc3ccc(F)cc3c2=S)cc1` (centres undefined), for which the MIC came to 0.25 µM (≈ 0.0823 µg/mL) in test [1]; 0.5 µM (≈ 0.165 µg/mL) in test [2]; 1 µM (≈ 0.329 µg/mL) in test [3]; 1 µM (≈ 0.329 µg/mL) in test [4]; 4 µM (≈ 1.32 µg/mL) in test [5]; 4 µM (≈ 1.32 µg/mL) in test [6]. Also, the values for the MIC in test [7] and in test [8] were 2 µM (≈ 0.659 µg/mL) and 4 µM (≈ 1.32 µg/mL), respectively.
For `CCCCc1ccc(-n2c(=O)oc3ccc(Cl)cc3c2=O)cc1`, the MIC in test [1] was 16 µM (≈ 5.28 µg/mL); in test [2] it was 16 µM (≈ 5.28 µg/mL); in test [3], 16 µM (≈ 5.28 µg/mL); in test [4], 16 µM (≈ 5.28 µg/mL); in test [5], 8 µM (≈ 2.64 µg/mL); in test [6] it was 8 µM (≈ 2.64 µg/mL). The MIC in test [7] is 8 µM (≈ 2.64 µg/mL); in test [8] it was 16 µM (≈ 5.28 µg/mL).
As for `CCC(C)c1ccc(-n2c(=O)oc3ccc(F)cc3c2=O)cc1` (centres undefined), the MIC in test [1], in test [2], in test [3], in test [4], in test [5] and in test [6] was 8 µM (≈ 2.51 µg/mL) throughout. Moreover, the MIC came to 4 µM (≈ 1.25 µg/mL) in test [7] and 8 µM (≈ 2.51 µg/mL) in test [8].
For the compound `CC(C)(C)c1ccc(-n2c(=O)oc3cc(Cl)ccc3c2=O)cc1`, the minimal inhibitory concentration (MIC) in test [1] was 4 µM (≈ 1.32 µg/mL); in test [2] it was 4 µM (≈ 1.32 µg/mL); in test [3], 4 µM (≈ 1.32 µg/mL); in test [4], 8 µM (≈ 2.64 µg/mL); in test [5], 8 µM (≈ 2.64 µg/mL); in test [6], 16 µM (≈ 5.28 µg/mL). For the same compound, the MIC in test [7] and in test [8] was 8 µM (≈ 2.64 µg/mL) throughout.
Turning to `Cc1ccc(-n2c(=O)oc3ccc(Br)cc3c2=S)cc1`, the MIC in test [1] amounted to 0.5 µM (≈ 0.174 µg/mL); in test [2], 1 µM (≈ 0.348 µg/mL); in test [3], 32 µM (≈ 11.1 µg/mL); in test [4], 32 µM (≈ 11.1 µg/mL); in test [5], 2 µM (≈ 0.696 µg/mL); in test [6] it was 4 µM (≈ 1.39 µg/mL). The results for the MIC in test [7] and in test [8] were 2 µM (≈ 0.696 µg/mL) and 4 µM (≈ 1.39 µg/mL), respectively.
Regarding `CCc1ccc(-n2c(=O)oc3ccc(Cl)cc3c2=S)cc1`, the MIC in test [1] turned out to be 0.5 µM (≈ 0.159 µg/mL); in test [2], 0.5 µM (≈ 0.159 µg/mL); in test [3], 16 µM (≈ 5.08 µg/mL); in test [4], 16 µM (≈ 5.08 µg/mL); in test [5] it was 8 µM (≈ 2.54 µg/mL); in test [6] it was 8 µM (≈ 2.54 µg/mL). The MIC in test [7] and in test [8] was 4 µM (≈ 1.27 µg/mL) each time.
